Experiment [1] deals with Hepatocyte. The experiment is described as follows: Inhibition of glucogenesis in mouse primary hepatocytes stimulated with 100 uM 8-Br-cAMP assessed as effect on HNF4alpha mRNA expression at 3 uM measured after 8 hrs by RT-qPCR assay. Type of experiment: functional, cell-based. A digest of the protocol: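 Primary mouse hepatocytes treated with 3 μM compound and 100 μM 8-Br-cAMP for 8 h. Trizol RNA, SYBR Green RT-qPCR of the named transcript. Mean ± SEM, three independent experiments.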
A general note: Real-time PCR tracks product formation cycle by cycle.

Experiment [2] is filed under the species Mus musculus. The experiment is described as follows: Inhibition of glucogenesis in mouse assessed as decrease in hepatic C/EBPalpha protein expression measured by western blot analysis. In kind it is functional, organism-based. A digest of the protocol: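 Livers from vehicle- or treated mice (ip 20 mg·kg−1·day−1 for 7 days) homogenized in lysis buffer; FOXO1 and C/EBPα analysed by western blot.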
In general terms: A western blot detects proteins with antibodies after separation by electrophoresis.

The species named for experiment [3] is Mus musculus. The experiment is described as follows: Inhibition of glucogenesis in mouse assessed as decrease in occupancy of G6Pc promoter with FOXO1 in liver measured by ChIP-qPCR analysis. In kind it is functional, organism-based. A digest of the protocol:
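Livers from mice dosed ip at 20 mg·kg−1·day−1 for 7 days. Tissue crosslinked in 1% formaldehyde, lysed, sonicated to 200–1000 bp chromatin, immunoprecipitated with anti-FOXO1 or IgG. G6Pc promoter quantified by qPCR.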

In experiment [4] the test system is Mus musculus. The experiment is described as follows: Inhibition of lipogenesis in C57BL/6 mouse supplemented with normal chow diet assessed as decrease in FASN mRNA expression at 20 mg/kg/day, ip administered for 1 week measured by RT-qPCR assay. In kind it is functional, organism-based. The conditions noted are these: time 1.0 weeks. A digest of the protocol: (§1)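 Eight-week-old male C57BL/6 mice on normal chow were given 20 mg·kg−1·day−1 ip daily for 7 days or vehicle. Epididymal WAT was collected. Lipogenic, adipogenic and fatty-acid-oxidation transcripts were quantified by Trizol extraction and SYBR Green RT-qPCR. FAS, ACC, PPARγ and C/EBPα protein were assessed by western blot. n = 5–9; mean ± SEM.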

Experiment [5] deals with Hepatocyte. The experiment is described as follows: Inhibition of glucogenesis in mouse primary hepatocytes stimulated with 100 uM 8-Br-cAMP assessed as decrease in PEPCK mRNA expression at 3 uM in combination with 2 mM metformin measured by RT-qPCR assay. Type of experiment: functional, cell-based. A digest of the protocol: (§2)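 Primary mouse hepatocytes given 3 μM compound with 2 mM metformin in the presence of 100 μM 8-Br-cAMP. Gluconeogenic gene mRNA measured by SYBR Green RT-qPCR. Mean ± SEM, three independent experiments.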

Experiment [6] concerns Mus musculus. Briefly: Anti-obesity activity in C57BL/6 mouse supplemented with normal chow diet assessed effect on total lean mass at 20 mg/kg/day, ip administered for 1 week measured by EchoMRI live analysis. In kind it is functional, organism-based. The conditions noted are these: time 1.0 weeks. A digest of the protocol:
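Normal-chow male C57BL/6 mice, 8 weeks old, ip 20 mg·kg−1·day−1 daily for 7 days. Total lean and fat mass measured in live animals by EchoMRI. Mean ± SEM, n = 5–9.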

Another experiment concerns HepG2. Briefly: Inhibition of glucogenesis in human HepG2 cells stimulated with 8-Br-cAMP at 3 uM assessed as effect on increased CRE luciferase activity. In kind it is functional, cell-based. A digest of the protocol: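 HepG2 cells treated with 3 μM compound; CRE reporter activity measured. Mean ± SEM, three independent experiments.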
In experiment [7] the test system is Mus musculus. The experiment is described as follows: Inhibition of lipogenesis in C57BL/6 mouse supplemented with high-fat diet assessed as decrease in weight of epididymal white adipose tissue (eWAT) at 20 mg/kg/day, ip administered for 1 week. In kind it is functional, organism-based. The conditions noted are these: time 1.0 weeks. A digest of the protocol:
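Male C57BL/6 mice were fed high-fat diet for 14 weeks from 5 weeks of age, then injected ip with 20 mg·kg−1·day−1 for 7 days or given vehicle. Epididymal and inguinal WAT were weighed, examined by H&E, and analysed. Transcripts were measured by Trizol/SYBR Green RT-qPCR; proteins by western blot. n = 5–9; mean ± SEM.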

Experiment [8] has as its system Hepatocyte. Briefly: Inhibition of lipogenesis in mouse primary hepatocytes assessed as decrease in ACC mRNA expression at 3 uM in presence of 100 nM insulin and 5 to 25 mM glucose measured after 18 hrs by RT-qPCR assay. Type of experiment: functional, cell-based. A digest of the protocol:
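Primary hepatocytes isolated from C57BL/6 mice by two-step perfusion. Cells incubated 18 h with 3 μM inhibitor, with 0 or 100 nM insulin and 5 or 25 mM glucose. Transcripts quantified by SYBR Green RT-qPCR after Trizol RNA extraction; proteins by western blot of lysates. Mean ± SEM.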

Experiment [9] relates to Mus musculus. Briefly: Inhibition of hepatic lipogenesis in C57BL/6 mouse supplemented with high fat diet assessed as decrease in triglyceride level at 20 mg/kg/day, ip administered for 1 week. In kind it is functional, organism-based. The note with it: time 1.0 weeks. A digest of the protocol:
(§3)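 Male C57BL/6 mice received ip A-485 at 20 mg·kg−1·day−1 for 7 days, versus vehicle. NCD mice were 8 weeks old. HFD mice had been on high-fat diet for 14 weeks from 5 weeks of age. Liver triglyceride and total cholesterol content was determined. n = 5–9; mean ± SEM.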

Experiment [10] relates to Hepatocyte. The experiment is described as follows: Inhibition of glucogenesis in mouse primary hepatocytes stimulated with 100 uM 8-Br-cAMP assessed as effect on pAMPK protein expression at 3 uM measured after 1 hr by western blot analysis. In kind it is functional, cell-based. A digest of the protocol: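 Primary hepatocytes from C57BL/6 mice, isolated by two-step perfusion, were co-treated with 3 μM A-485 and 100 μM 8-Br-cAMP for 1 h. Phospho-CREB, phospho-AMPK and phospho-TORC2 were detected by western blot of cell lysates. Three independent experiments; mean ± SEM.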

Experiment [11] relates to Mus musculus. Briefly: Inhibition of lipogenesis in C57BL/6 mouse supplemented with normal chow diet assessed as decrease in FABP4 mRNA expression at 20 mg/kg/day, ip administered for 1 week measured measured by RT-qPCR assay. Type of experiment: functional, organism-based. The conditions noted are these: time 1.0 weeks. A digest of the protocol:
as §1

The subject of experiment [12] is Adipocyte. Briefly: Inhibition of lipogenesis in mouse adipocytes isolated stromal vascular cells assessed as decrease in C/EBPalpha protein expression measured after 24 hrs by western blot analysis. Type of experiment: functional, cell-based.
Experiment [13] deals with Adipocyte. Briefly: Inhibition of lipogenesis in mouse adipocytes isolated stromal vascular cells assessed as decrease in LPL mRNA expression measured after 24 hrs by RT-qPCR assay. In kind it is functional, cell-based. A digest of the protocol: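 Stromal vascular cells from inguinal WAT of C57BL/6 mice, grown in DMEM/F12 + 10% FBS at 37 °C, 10% CO2. At confluence, induced 48 h with 5 μg/ml insulin, 1 μM dexamethasone, 0.5 mM isobutylmethylxanthine, then 6 days in 5 μg/ml insulin; fully differentiated day 8. Mature adipocytes exposed to inhibitor 24 h. Total RNA by Trizol, SYBR Green RT-qPCR; protein by western blot.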

The test system of experiment [14] is Hepatocyte. The experiment is described as follows: Inhibition of glucogenesis in mouse primary hepatocytes stimulated with 100 uM 8-Br-cAMP assessed as effect on PGC1alpha protein expression at 3 uM measured after 12 hrs by western blot analysis. In kind it is functional, cell-based. A digest of the protocol: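 Primary mouse hepatocytes incubated 12 h with 3 μM compound and 100 μM 8-Br-cAMP. Lysates western blotted for FOXO1, C/EBPα or PGC1α. Three independent experiments.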

For experiment [15], the system named is Mus musculus. The experiment is described as follows: Inhibition of hepatic lipogenesis in C57BL/6 mouse supplemented with normal chow diet assessed as decrease in total cholesterol level at 20 mg/kg/day, ip administered for 1 week. Type of experiment: functional, organism-based. The conditions noted are these: time 1.0 weeks. A digest of the protocol: as §3

Experiment [16] deals with Hepatocyte. The experiment is described as follows: Inhibition of glucogenesis in mouse primary hepatocytes stimulated with 100 uM 8-Br-cAMP assessed as decrease in FBP mRNA expression at 3 uM in combination with 2 mM metformin measured by RT-qPCR assay. In kind it is functional, cell-based. A digest of the protocol: as §2
Experiment [17] deals with Mus musculus. Briefly: Anti-obesity activity in C57BL/6 mouse supplemented with high fat diet assessed as decrease in total fat mass at 20 mg/kg/day, ip administered for 1 week. The note with it: time 1.0 weeks. Type of experiment: functional, organism-based. A digest of the protocol:
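Male C57BL/6 mice fed high-fat diet for 14 weeks from 5 weeks of age, then ip 20 mg·kg−1·day−1 for 7 days. Body weight, EchoMRI lean/fat mass, and random or 16 h-fasted blood glucose recorded, as the line states.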

Calls of active or inactive are those of the source. No cut-off for these calls is given here.

With `CNC(=O)Nc1ccc2c(c1)CCS21OC(=O)N(CC(=O)N(Cc2ccc(F)cc2)[C@@H](C)C(F)(F)F)C1=O` (stereo partly drawn), the inhibition result in the experiment on Hepatocyte [1], in the experiment on HepG2, in the experiment on Hepatocyte [10] and in the experiment on Hepatocyte [14] was “inactive” throughout. In addition, the inhibition result in the experiment listed under Mus musculus [2], in the experiment listed under Mus musculus [3], in the experiment on Mus musculus [4], in the experiment with Hepatocyte [5], with Mus musculus [7] and in the experiment on Hepatocyte [8] was “Active” each time. The inhibition entry with Mus musculus [9], with Mus musculus [11], in the experiment on Adipocyte [12], in the experiment on Adipocyte [13], in the experiment with Mus musculus [15] and in the experiment on Hepatocyte [16] was “Active” in each case. Also, the result in the experiment with Mus musculus [6] was inactive. For the same compound, the result with Mus musculus [17] was Active.

The values above are taken from ChEMBL document CHEMBL5674890, “Selective inhibition of CBP/p300 HAT by A-485 results in suppression of lipogenesis and hepatic gluconeogenesis” (Cell Death Dis, 2020).
